# Reference: article PMC8866227 (Clinical Cancer Research, 2021)
# Where two headings read alike, the source gives them in different places.
# Assays:
# [1] = tested on: lung metastatic osteosarcoma; assay: Clinical response; type: in vivo, dog; conditions: single agent toceranib, dogs with metastatic OS
# [2] = Losartan plasma pharmacokinetics in dogs; type: in vivo, dog; conditions: for AUC(0-t) / Cmax: dog, plasma, po
# [3] = tested on: CCL2-directed monocyte migration; assay: Ex vivo CCL2-directed monocyte migration of PBMCs from treated dogs; type: in vivo, dog; conditions: for dogs with reduction of CCL2-mediated ex vivo monocyte migration from baseline: 10 mg/kg cohort
# Summary of the method: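 Blood was drawn at baseline and at rechecks (days 7, 14, 28 in the 10 mg/kg cohort) and ACK-lysed within 1 h. Fresh PBMCs were assayed immediately for CCL2-directed transwell migration. Chemotactic index is the fold-change over negative-control wells, expressed as % of week 0.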
# CCL2 = assay: Plasma CCL2 concentration in treated dogs by ELISA; type: in vivo, dog; conditions: for dogs with posttreatment increases in plasma CCL2 / mean increase in plasma CCL2 above baseline: 10 mg/kg cohort
# [4] = tested on: peripheral blood myeloid cells; assay: Peripheral blood total myeloid cell counts; type: in vivo, dog; conditions: week 4 posttreatment, low- and high-dose cohorts combined n=19
# human PBMCs [5] = assay: RNA-seq differential gene expression of losartan-treated human PBMCs; type: cell-based; conditions: losartan 10 μg/mL 24 h vs control
# Summary of the method: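 PBMCs from healthy male and female donors were Ficoll-isolated from EDTA blood and plated at 3e6/mL in RPMI, 10% FBS, penicillin/streptomycin and L-glutamine. […] Extracted RNA was sequenced. Counts were RUVr-normalized, differential expression was called by limma-voom/edgeR, and GSEA was run.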
# CCL2–CCR2 signaling = conditions: independent of AT1R; cited from earlier work
# human PBMCs [6] = assay: Gene Set Enrichment Analysis; type: cell-based; conditions: losartan treated vs control PBMCs
# [7] = tested on: CCL2-directed migration of canine PBMCs; type: cell-based
# THP-1 cells = assay: Transwell THP-1 monocyte migration to human OS cell line conditioned media; type: cell-based; conditions: 1 hour pretreatment, 10 μg/mL losartan
# Summary of the method: (§1)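 Four human (THP-1, human PBMC) or four canine (canine PBMC) OS cell lines, kept in DMEM/10% FBS at 37°C and 5% CO2, supplied conditioned media as chemoattractant in transwell migration assays. Wells were run in technical triplicate or quadruplicate. […] Results are mean ± SD, one-way ANOVA with Tukey.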
# TGFβ = assay: Serum TGF-β concentrations in treated dogs; type: in vivo, dog; conditions: high losartan dose 10 mg/kg + toceranib
# human PBMCs [8] = assay: Transwell human PBMC migration to human OS cell line conditioned media; type: cell-based; conditions: 1 hour pretreatment, 10 μg/mL losartan
# Summary of the method: as §1
# lung metastatic burden = conditions: cited from earlier work
# [9] = Systolic blood pressure monitoring in treated dogs; type: in vivo, dog; conditions: 1 and 10 mg/kg cohorts, repeated blood pressure measurements
compound,measurement,setting,value
"Cc1[nH]c(/C=C2\C(=O)Nc3ccc(F)cc32)c(C)c1C(=O)NCCN1CCCC1 [toceranib, toceranib phosphate]","Clinical benefit rate (SD, PR, and CR)",[1],18%
same,"Progression-free survival, range",[1],7 to 176 days
CCCCc1nc(Cl)c(CO)n1Cc1ccc(-c2ccccc2-c2nn[nH]n2)cc1 [losartan],mean plasma concentration,"[2]; 1 mg/kg oral cohort, OS dogs, ~6 h post dose",0.0068 µg/mL
same,AUC(0-t),[2]; 2.5 mg/kg,0.303 µg·h/mL
same,Cmax,[2]; 2.5 mg/kg,0.0767 µg/mL
same,AUC(0-t),[2]; 10 mg/kg,1.58 µg·h/mL
same,Cmax,[2]; 10 mg/kg,0.509 µg/mL
same,CCL2-mediated ex vivo monocyte migration following treatment,"[3]; 1 mg/kg losartan cohort (+ toceranib), OS dogs",unexpectedly increased
same,dogs with reduction of CCL2-mediated ex vivo monocyte migration from baseline,[3]; week 1,7 of 14
same,dogs with reduction of CCL2-mediated ex vivo monocyte migration from baseline,[3]; week 2,8 of 15
same,dogs with reduction of CCL2-mediated ex vivo monocyte migration from baseline,[3]; week 4,7 of 11
same,dogs with increases in plasma CCL2,"CCL2; 1 mg/kg cohort, 2 weeks posttreatment",five of six
same,dogs with posttreatment increases in plasma CCL2,CCL2; week 2,12 of 15
same,mean increase in plasma CCL2 above baseline,CCL2; week 2,149.4%
same,dogs with posttreatment increases in plasma CCL2,CCL2; week 4,11 of 12
same,mean increase in plasma CCL2 above baseline,CCL2; week 4,186.3%
same,total peripheral blood myeloid cells (combined monocyte and neutrophil counts),[4],significant reduction
same,genes downregulated,human PBMCs [5],27 genes
same,genes upregulated,human PBMCs [5],32 genes
same,"monocyte recruitment, noncompetitive inhibition of CCL2–CCR2 signaling induced ERK1/2 activation",CCL2–CCR2 signaling,potently inhibits
same,pathways significantly (Padj < 0.05) downregulated by GSEA,human PBMCs [6],409 pathways
same,"CCL2-directed migration of canine PBMCs, % of untreated positive control wells",[7]; losartan 100 ng/mL in vitro,42%
same,"CCL2-directed migration of canine PBMCs, % of untreated positive control wells",[7]; losartan 10 μg/mL in vitro,12%
same,THP-1 migration to OS conditioned media,THP-1 cells,significant inhibited
same,serum TGFβ posttreatment,TGFβ,no posttreatment changes
same,human PBMC migration to OS conditioned media,human PBMCs [8],significant inhibited
same,lung metastatic burden in mice,lung metastatic burden,significantly reduced
same,hypotension associated with losartan treatment,[9],no dogs experienced any significant hypotension
